Columns and labels:
[1] = Cytotoxicity in human A549 cells assessed as reduction in cell viability at 50 uM/L incubated for 24 hrs by MTT assay relative to control; format: cell-based; conditions: read-out: INH
Outline: (§1)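 A549 cells were seeded at 3000 cells/well and preincubated for 16 h at 37 °C, 5% CO2. Medium was then replaced with fresh medium holding compound (DMSO stock diluted to final 0.08, 0.4, 2.0, 10 or 50 μM/L). Exposure lasted 24 h at 37 °C, 5% CO2, followed by MTT for 4 h and absorbance at 490 nm. Results are given as % inhibition.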

[2] = Cytotoxicity in human A549 cells assessed as reduction in cell viability at 0.08 uM/L incubated for 24 hrs by MTT assay relative to control; format: cell-based; conditions: read-out: INH; outline: as §1
Candida tropicalis = test: Antifungal activity against Candida tropicalis CGMCC 2.3739 assessed as inhibition of visible microbial growth by NCCLS protocol based method; format: functional
Outline: (§2)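 Compounds dissolved in DMSO and serially diluted into growth medium. MIC was read as the lowest concentration that inhibited visible fungal growth.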

[3] = Stability in human plasma assessed as parent compound remaining at 100 uM after 60 mins LC/MS/MS analysis relative to control; format: ADME, cell-free; conditions: read-out: Stability
Outline: (§3)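 Thawed human plasma was cleared at 4000 rpm and spiked from a 100 μM dosing solution to a final 2 μM, in duplicate, at 37 °C. Propantheline served as positive control. Sampling at 0, 10, 30, 60 and 120 min into ACN/MeOH stop solution with tolbutamide and labetalol internal standards. After centrifugation, supernatant was diluted with water and run by LC/MS/MS. % remaining was taken from the analyte/IS peak-area ratio, with no standard curve.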

[4] = Cytotoxicity in human A549 cells assessed as reduction in cell viability at 10 uM/L incubated for 24 hrs by MTT assay relative to control; format: cell-based; conditions: read-out: INH; outline: as §1
Candida albicans [5] = test: Antifungal activity against Candida albicans CPCC 400523 assessed as inhibition of visible microbial growth by NCCLS protocol based method; format: functional
Cryptococcus neoformans = test: Antifungal activity against Cryptococcus neoformans CGMCC 2.3161 assessed as inhibition of visible microbial growth by NCCLS protocol based method; format: functional; outline: as §2
[6] = Stability in human plasma assessed as parent compound remaining at 100 uM after 120 mins LC/MS/MS analysis relative to control; format: ADME, cell-free; conditions: read-out: Stability; outline: as §3
Candida albicans [7] = test: Antifungal activity against fluconazole-resistant Candida albicans Strain CaR assessed as inhibition of visible microbial growth by NCCLS protocol based method; format: functional
Outline: (§4)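 Broth dilution MIC against clinical fluconazole-resistant C. albicans isolates from AIDS patients. Compounds dissolved in DMSO and serially diluted into growth medium. MIC was taken as the lowest concentration that inhibits visible fungal growth. Fluconazole and itraconazole served as positive controls.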

Aspergillus fumigatus = test: Antifungal activity against Aspergillus fumigatus CGMCC 3.7795 assessed as inhibition of visible microbial growth by NCCLS protocol based method; format: functional; outline: as §2
Candida albicans [8] = test: Antifungal activity against Candida albicans ATCC SC5314 assessed as inhibition of visible microbial growth by NCCLS protocol based method; format: functional; outline: as §2
Candida albicans [9] = test: Antifungal activity against fluconazole-resistant Candida albicans Strain 17# assessed as inhibition of visible microbial growth by NCCLS protocol based method; format: functional; outline: as §4
[10] = Cytotoxicity in human A549 cells assessed as reduction in cell viability at 0.40 uM/L incubated for 24 hrs by MTT assay relative to control; format: cell-based; conditions: read-out: INH; outline: as §1
[11] = Cytotoxicity in human A549 cells assessed as reduction in cell viability at 2 uM/L incubated for 24 hrs by MTT assay relative to control; format: cell-based; conditions: read-out: INH; outline: as §1

Row | SMILES | cytotoxicity at 24 h, 50 µM [1] [%] | cytotoxicity at 24 h, 0.08 µM [2] [%] | MIC (Candida tropicalis) [µg/mL] | remaining at 1 h, 100 µM [3] [%] | cytotoxicity at 24 h, 10 µM [4] [%] | MIC (Candida albicans [5]) [µg/mL] | MIC (Cryptococcus neoformans) [µg/mL] | remaining at 2 h, 100 µM [6] [%] | MIC (Candida albicans [7]) [µg/mL] | MIC (Aspergillus fumigatus) [µg/mL] | MIC (Candida albicans [8]) [µg/mL] | MIC (Candida albicans [9]) [µg/mL] | cytotoxicity at 24 h, 0.4 µM [10] [%] | cytotoxicity at 24 h, 2 µM [11] [%]
1 | CC[C@H](C)[C@@H](Cn1ccnc1)NC(=O)c1ccc(-c2ccccc2)cc1F | 14 | 1.2 | < 0.03 | 113 | 3.1 | < 0.03 | 1 | 86.3 | 4 | 2 | < 0.03 | 2 | 1 | 1.2
2 | CC(C)[C@@H](Cn1ccnc1)NC(=O)c1ccc(-c2ccccc2)cc1F | – | – | < 0.03 | – | – | 0.06 | 2 | – | 32 | 1 | < 0.03 | 4 | – | –
3 | C[C@@H](c1ncncc1F)[C@](O)(Cn1cncn1)c1ccc(F)cc1F [VORICONAZOLE] | 36.7 | 17.1 | – | – | 32 | – | – | – | – | – | – | – | 20.3 | 25.5
4 | CC[C@@H](Cn1ccnc1)NC(=O)c1ccc(-c2ccccc2)cc1 | – | – | 0.125 | – | – | 0.25 | 16 | – | – | 4 | < 0.06 | – | – | –
5 | CC(C)C[C@@H](Cn1ccnc1)NC(=O)c1ccc(-c2ccccc2)cc1F | – | – | < 0.03 | – | – | 0.06 | 2 | – | 4 | 2 | < 0.03 | 1 | – | –
6 | CC[C@H](C)[C@@H](Cn1ccnc1)NC(=O)c1ccc(-c2ccc(F)cc2)cc1F | – | – | 0.125 | – | – | 0.25 | 4 | – | – | 8 | 0.125 | – | – | –
7 | CC[C@H](C)[C@@H](Cn1ccnc1)NC(=O)c1ccc(-c2ccccc2)cc1OC | – | – | 0.125 | – | – | 1 | > 64 | – | – | > 64 | 0.25 | – | – | –
8 | CC(C)[C@@H](Cn1ccnc1)NC(=O)c1ccc(-c2ccccc2)cc1 | – | – | < 0.03 | – | – | 0.06 | 1 | – | – | 8 | < 0.03 | – | – | –
9 | CC(C)[C@@H](Cn1ccnc1)NC(=O)c1ccc(-c2ccc(F)cc2)cc1 | – | – | 0.25 | – | – | 0.5 | 1 | – | – | 32 | 0.25 | – | – | –
10 | CC[C@H](C)[C@@H](Cn1ccnc1)NC(=O)c1ccc(-c2cccc(F)c2)cc1F | – | – | < 0.03 | – | – | 0.06 | 4 | – | – | 4 | < 0.03 | – | – | –
11 | CC(C)[C@@H](Cn1ccnc1)NC(=O)c1ccc(-c2ccccc2F)cc1 | – | – | 0.06 | – | – | 0.06 | 1 | – | – | > 64 | < 0.03 | – | – | –
12 | O=C(N[C@@H](Cc1ccccc1)Cn1ccnc1)c1ccc(-c2ccccc2)cc1 | – | – | < 0.03 | – | – | 0.125 | 0.25 | – | – | > 64 | < 0.03 | – | – | –
